Screening data deposited in PubChem by several laboratories.
Compounds with a hit are over-represented: about 2.6% of the library has one in this group of screens.
SENP1 FRET inh: human SENP1 catalytic domain inhibitors, primary screen, biochemical, FRET, uHTS | recombinant SENP1 catalytic domain, CyPet-SUMO1-YPet FRET cleavage | inhibition, % at 10 µM | actives 0.21% (n = 360,000);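 active = inhibition at least 30% at 10 µM, raw YFP signal under a set limit, fluorescence ratio 0.5 to 1.5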;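 also: 0% = enzyme with DMSO and 100% = no enzyme wells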
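Assay system – human recombinant His6-tagged SENP1 catalytic domain enzyme · Input – SENP1 enzyme, 20 pM final · Buffer or medium – Tris pH 8 buffer plus EDTA, NaCl, BME, BSA, NP40, catalase · Schedule – 50 min reaction at room temperature · Technique – FRET read of cyan and yellow fluorescence · Control set – no-enzyme wells low, DMSO-plus-enzyme wells high control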
SENP6 block: SENP6 protease inhibitors, primary screen, biochemical, luminescence, uHTS. Sentrin-specific protease 6 (Homo sapiens), Q9GZR1. Recombinant SENP6 catalytic domain, aminoluciferin luminescence. inhibition, % at 10 µM. actives 1.8% (n = 330,000);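 active = inhibition above about 50% at the single tested dose, limit read from the data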;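 also: plate controls were DMSO wells with enzyme for no effect and DMSO wells lacking enzyme for full effect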
SENP8 block-1: SENP8 protease inhibitors, primary screen, biochemical, luminescence. Sentrin-specific protease 8 (Homo sapiens), Q96LD8. purified SENP8, Z-RLRGG-aminoluciferin cleavage. inhibition, % at 10 µM. actives 1.2% (n = 330,000); in the data active = inhibition above about 50%
SENP7 block: SENP7 protease inhibitors, primary screen, biochemical, luminescence, uHTS; inhibition, % at 5 µM; actives 1.5% (n = 330,000); recombinant SENP7, Z-RLRGG-aminoluciferin luminescence, 40 min; Sentrin-specific protease 7 (Homo sapiens), Q9BQF6;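 active = inhibition above about 50% at the single test dose, limit read from the data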;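 also: plate controls were DMSO with enzyme for no effect and no enzyme buffer wells for full effect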
Target sequence (Q9BQF6 706-1050 limits assumed): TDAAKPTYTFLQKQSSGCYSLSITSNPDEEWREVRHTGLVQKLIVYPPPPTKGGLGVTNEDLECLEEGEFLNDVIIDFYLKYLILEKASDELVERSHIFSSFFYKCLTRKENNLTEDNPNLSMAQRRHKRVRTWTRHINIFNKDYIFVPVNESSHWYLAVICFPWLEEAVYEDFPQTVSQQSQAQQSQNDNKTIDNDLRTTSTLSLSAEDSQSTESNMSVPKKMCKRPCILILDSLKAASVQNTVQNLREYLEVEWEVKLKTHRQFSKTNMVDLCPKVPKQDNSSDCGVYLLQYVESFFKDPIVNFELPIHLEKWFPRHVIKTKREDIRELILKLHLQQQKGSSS
SENP8 block-2: human SENP8 protease inhibitors, primary screen, biochemical, fluorescence, Nedd8 protein substrate, uHTS; Sentrin-specific protease 8 (Homo sapiens), Q96LD8; recombinant SENP8; inhibition, % at 20 µM; actives 0.64% (n = 360,000); in the data active = inhibition mostly above about 40%, no sharp cut-off; inactive = mostly below about 27%
Platelet DG rel: inhibitors of platelet dense granule secretion, primary screen, cell-based, MLPCN, human platelets | human platelet-rich plasma, SFLLRN dense granule ATP release, luminescence | inhibition, %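 (compounds screened at 7.5 µM in platelet-rich plasma)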 | actives 0.22% (n = 300,000);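 active = mean replicate score, as percent of positive control, at or above 50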
SENP8 confirm: SENP8 protease inhibitors, retest, confirmation, biochemical, luminescence, single concentration; actives 40% (n = 6,200); inhibition, % at 12.5 µM; Recombinant SENP8, Z-RLRGG-aminoluciferin luminescence, 60 min; shares compounds with SENP7 block;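 active = mean inhibition across replicates above about 50%, limit read from the data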
SENP6 conf: SENP6 protease inhibitors, confirmation, biochemical, luminescence, single concentration; shares compounds with SENP7 block; recombinant SENP6, Z-RLRGG-aminoluciferin luminescence; inhibition, % at 12.5 µM; actives 58% (n = 6,200)
SENP7 conf: SENP7 protease inhibitors, retest, confirmation, biochemical, luminescence, single concentration; inhibition, % at 12.5 µM; actives 69% (n = 6,200); recombinant SENP7, Z-RLRGG-aminoluciferin luminescence, 40 min; shares compounds with SENP7 block
Casp3 select: caspase-3 protease inhibitors, confirmation, selectivity assay for SENP inhibitor project, biochemical, single concentration. shares compounds with SENP7 block. actives 60% (n = 6,200). AID 488918, 2010. inhibition, % at 12.5 µM. purified caspase-3, Z-DEVD-aminoluciferin luminescence, 60 min;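 active = mean inhibition above about 50%, limit read from the data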;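 also: plate controls were enzyme with DMSO for no effect and wells without caspase-3 for full effect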
Target sequence (P42574 28-227 limits assumed): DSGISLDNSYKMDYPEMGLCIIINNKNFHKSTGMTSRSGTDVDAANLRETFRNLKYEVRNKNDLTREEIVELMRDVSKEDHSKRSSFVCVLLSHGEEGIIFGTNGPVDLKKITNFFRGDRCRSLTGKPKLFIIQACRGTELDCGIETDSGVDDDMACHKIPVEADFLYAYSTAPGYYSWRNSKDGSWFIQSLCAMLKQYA
SENP luc ctr: counter-screen for SENP inhibitors: luminescence interference. Pre-incubated SENP8/Z-RLRGG-aminoluciferin, luciferase luminescence interference. shares compounds with SENP7 block. actives 39% (n = 6,200). inhibition, % at 12.5 µM. AID 488919;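 active = mean inhibition above about 50% when retested at one dose, limit read from the data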;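 also: plate controls were DMSO wells with completed reaction for no effect and substrate without enzyme for full effect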
* hit, by the source's call; / = not tested or not shown.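 The calls were made as follows, unless noted: active = mean inhibition above about 50% in the one-dose retest (limit read from the data); inactive = the rest.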

SMILES	SENP1 FRET inh	SENP6 block	SENP8 block-1	SENP7 block	SENP8 block-2	Platelet DG rel	SENP8 confirm	SENP6 conf	SENP7 conf	Casp3 select	SENP luc ctr
Cc1ccc(-c2noc(-c3ccccc3F)n2)cc1	-1	96*	76*	97*	7	11	73*	95*	101*	85*	68*
O=C(C[n+]1cccc(O)c1)NCc1ccc(Cl)cc1	0	9	1	-5	4	7	/	/	/	/	/
COc1ccc(/C=N/N2C(=O)c3ccccc3C2=O)cc1	0	88*	79*	87*	7	33	3	74*	70*	85*	25
Cc1cccc(NC(=S)Nc2cccc3ccccc23)c1	-18	91*	89*	46	-401	0	-6	-3	-8	6	7
CN1C(C(=O)Nc2ccc(C(=O)O)cc2)=C(O)c2ccccc2S1(=O)=O	0	10	-4	0	-152	/	/	/	/	/	/
O=C(N/N=C/c1cc([N+](=O)[O-])ccc1O)c1ccc2c(c1)OCCO2	-14	93*	85*	89*	-4	-24	14	18	16	23	-1
CCc1ccc(-c2n[nH]nc2C2=CC(=O)C[C@H](c3ccc(F)cc3)C2)cc1	0	/	/	/	-22	/	/	/	/	/	/
CCCCn1nnnc1C1(C)CCC(=O)N1CC1CCCCC1 (stereo unspecified)	-1	/	/	/	7	/	/	/	/	/	/
c1ccc(-c2csc(-c3ccncc3)n2)cc1	0	9	-15	-6	-36	-11	/	/	/	/	/
Cc1ccc(/C(N)=N/OC(=O)CCC2CCCCC2)cc1	2	-13	-9	1	8	-6	/	/	/	/	/
c1ccc(Nc2ncnc3c2oc2ccccc23)cc1	-1	52*	14	36	-383	-1	10	7	56*	37	14
O=C(C1CC(c2ccccc2O)=NO1)N1CCCCC1 (stereo unspecified)	1	-17	-4	74*	3	0	-11	-7	-13	8	7
Cc1ccc(NC(=O)n2ncc3c(C)cccc32)c(C)c1	4	-10	-12	0	15	2	/	/	/	/	/
Oc1ccc(N=Nc2n[nH]c(-c3ccccc3)n2)cc1	3	94*	96*	98*	20	24	98*	98*	102*	98*	98*
COc1ccc(NC(=O)c2ccc(OC(F)F)cc2)cc1Cl	-2	93*	95*	97*	-3	64*	86*	95*	100*	92*	76*
O=c1c(C=NCc2cccnc2)c(C(F)(F)F)[nH]n1-c1nc2ccccc2s1	-2	97*	97*	99*	4	3	100*	101*	103*	99*	99*
CCOC(CNC(=O)C(=O)Nc1cc2c3c(c1)CCC(=O)N3CCC2)OCC	0	-15	-6	9	5	-5	/	/	/	/	/
COc1ccc2nc(-c3cccc(N)c3)[nH]c2c1	-3	77*	58*	82*	-489	28	70*	71*	94*	88*	67*
CC[C@@H](C)C(NC(=O)OC(C)(C)C)c1cn([C@@H](Cc2ccc(O)cc2)C(=O)N2CCN(C(=O)OC(C)(C)C)CC2)nn1 (stereo partly specified)	4	82*	48	33	3	-2	-1	-5	0	6	7
COC(=O)Cc1cc(=O)n2c(nc3ccccc32)[nH]1	-3	/	/	/	-429	-7	/	/	/	/	/
COC(=O)c1sccc1NC(=O)Cc1ccc(OC)cc1	0	51*	23	42	13	-1	49	44	79*	63*	58*
CC(C)(C)C(=O)NC(=S)Nc1ccc(S(=O)(=O)Nc2nccs2)cc1	4	-6	2	4	3	4	/	/	/	/	/
COc1cccc(NC(=O)c2ccc3snnc3c2)c1	-1	64*	48	58*	33	5	56*	52*	84*	75*	64*
CC(C(=O)NCC1CCCCC1)N1CCN(S(=O)(=O)c2cccs2)CC1 (stereo unspecified)	-3	-3	-5	16	-2	/	/	/	/	/	/
CCCCCC(=O)N1C[C@H](O)[C@@H](n2cc(COC(=O)c3ccccc3)nn2)C[C@@H]1c1ccc(OC)cc1	1	/	/	/	-14	/	/	/	/	/	/
SMILES	SENP1 FRET inh	SENP6 block	SENP8 block-1	SENP7 block	SENP8 block-2	Platelet DG rel	SENP8 confirm	SENP6 conf	SENP7 conf	Casp3 select	SENP luc ctr
O=C(CSCc1ccccc1)Nc1ccc(F)c(F)c1	2	-22	-12	-7	13	17	/	/	/	/	/
CCN(CC(=O)Nc1ccc2c(c1)OCCO2)C(=O)CC(NC(C)=O)c1ccccc1 (stereo unspecified)	-1	-15	-5	-8	1	0	/	/	/	/	/
COC(=O)c1sc(NC(=S)NC(=O)c2ccccc2Cl)nc1C	-1	62*	36	27	13	-3	-16	-20	-2	13	-1
CC(=O)c1sc(NC(=O)c2cccs2)nc1C	-2	62*	45	62*	-24	15	14	52*	81*	84*	3
O=C(CSc1nnc(NC(=O)c2c(F)cccc2F)s1)Nc1ccc(F)cc1	2	-26	-8	-12	-2	1	/	/	/	/	/
O=C(NC1CCCCC1)c1nc(-c2c(F)cccc2F)oc1-c1ccccc1	-3	/	/	/	-144	/	/	/	/	/	/
COc1ccccc1NC(=O)COC(=O)c1c(C)nn(-c2ccccc2)c1C	2	93*	95*	97*	5	/	96*	96*	101*	95*	75*
CCSc1nnc(NC(=O)c2cccnc2Cl)s1	-2	26	-13	-2	6	1	/	/	/	/	/
